From ChEMBL document CHEMBL2057152, “Synthesis and antibacterial activity against Clostridium difficile of novel demethylvancomycin derivatives” (2012)
Converted amounts (≈) assume the structure as drawn.

Legend:
Format in all cases: functional
Clostridioides difficile [1] = assay: Ratio of MIC for demethylvancomycin to compound MIC for Clostridium difficile ATCC 700792 after 16 hrs by two-fold serial dilution method
Clostridioides difficile [2] = assay: Ratio of MIC for demethylvancomycin to compound MIC for Clostridium difficile IQCC 23903 after 16 hrs by two-fold serial dilution method
Clostridioides difficile [3] = assay: Ratio of MIC for vancomycin to compound MIC for Clostridium difficile ATCC 700792 after 16 hrs by two-fold serial dilution method
Clostridioides difficile [4] = assay: Antibacterial activity against Clostridium difficile ATCC 700792 after 16 hrs by two-fold serial dilution method; settings: ATCC 700792, 16 h
Outline: (§1)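 CLSI agar dilution MIC. Compounds are dissolved in 50% water in DMSO as a stock, twofold serially diluted in sterile water, then diluted 10-fold into Mueller-Hinton agar. Organisms are grown in MH broth at 35 °C for 8 h and adjusted to 0.5 McFarland. They are applied to the drug-containing plates by multipoint inoculator and incubated at 35 °C for 16 h. Vancomycin and demethylvancomycin serve as controls.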

Enterococcus faecalis [5] = assay: Antibacterial activity against Enterococcus faecalis ATCC 700802 after 16 hrs by two-fold serial dilution method; settings: ATCC 700802, 16 h; outline: as §1
Clostridioides difficile [6] = assay: Ratio of MIC for vancomycin to compound MIC for Clostridium difficile IQCC 23903 after 16 hrs by two-fold serial dilution method
Clostridioides difficile [7] = assay: Ratio of MIC for demethylvancomycin to compound MIC for Clostridium difficile ATCC 700057 after 16 hrs by two-fold serial dilution method
Clostridioides difficile [8] = assay: Ratio of MIC for demethylvancomycin to compound MIC for Clostridium difficile ATCC 43255 after 16 hrs by two-fold serial dilution method
Clostridioides difficile [9] = assay: Ratio of MIC for vancomycin to compound MIC for Clostridium difficile ATCC 700057 after 16 hrs by two-fold serial dilution method
Clostridioides difficile [10] = assay: Antibacterial activity against Clostridium difficile IQCC 23903 after 16 hrs by two-fold serial dilution method; settings: IQCC 23903, 16 h; outline: as §1
Clostridioides difficile [11] = assay: Antibacterial activity against Clostridium difficile ATCC 700057 after 16 hrs by two-fold serial dilution method; settings: ATCC 700057, 16 h; outline: as §1
[12] = Antibacterial activity against Clostridium difficile ATCC 43255 after 16 hrs by two-fold serial dilution method; settings: Clostridioides difficile, ATCC 43255, 16 h; outline: as §1
Clostridioides difficile [13] = assay: Ratio of MIC for vancomycin to compound MIC for Clostridium difficile ATCC 43255 after 16 hrs by two-fold serial dilution method
Enterococcus faecalis [14] = assay: Ratio of MIC for vancomycin to compound MIC for Enterococcus faecalis ATCC 700802 after 16 hrs by two-fold serial dilution method
Enterococcus faecalis [15] = assay: Ratio of MIC for demethylvancomycin to compound MIC for Enterococcus faecalis ATCC 700802 after 16 hrs by two-fold serial dilution method

| SMILES | Ratio (Clostridioides difficile [1]) | Ratio (Clostridioides difficile [2]) | Ratio (Clostridioides difficile [3]) | MIC (Clostridioides difficile [4]) [µg/mL] | MIC (Enterococcus faecalis [5]) [µg/mL] | Ratio (Clostridioides difficile [6]) | Ratio (Clostridioides difficile [7]) | Ratio (Clostridioides difficile [8]) | Ratio (Clostridioides difficile [9]) | MIC (Clostridioides difficile [10]) [µg/mL] | MIC (Clostridioides difficile [11]) [µg/mL] | MIC [12] [µg/mL] | Ratio (Clostridioides difficile [13]) | Ratio (Enterococcus faecalis [14]) | Ratio (Enterococcus faecalis [15]) |
| --- | --- | --- | --- | --- | --- | --- | --- | --- | --- | --- | --- | --- | --- | --- | --- |
| CC(C)C[C@@H](N)C(=O)N[C@H]1C(=O)N[C@@H](CC(N)=O)C(=O)N[C@H]2C(=O)N[C@H]3C(=O)N[C@H](C(=O)N[C@H](C(=O)O)c4cc(O)cc(O)c4-c4cc3ccc4O)[C@H](O)c3ccc(c(Cl)c3)Oc3cc2cc(c3O[C@@H]2O[C@H](CO)[C@@H](O)[C@H](O)[C@H]2O[C@H]2C[C@](C)(NCc3ccc4ccccc4c3)[C@H](O)[C@H](C)O2)Oc2ccc(cc2Cl)[C@H]1O | 2 | 2 | 2 | 0.125 (≈ 0.0793 µM) | 16 (≈ 10.2 µM) | 2 | 2 | 2 | 2 | 0.25 (≈ 0.159 µM) | 0.25 (≈ 0.159 µM) | 0.25 (≈ 0.159 µM) | 2 | – | – |
| CC(C)C[C@@H](N)C(=O)N[C@H]1C(=O)N[C@@H](CC(N)=O)C(=O)N[C@H]2C(=O)N[C@H]3C(=O)N[C@H](C(=O)N[C@H](C(=O)O)c4cc(O)cc(O)c4-c4cc3ccc4O)[C@H](O)c3ccc(c(Cl)c3)Oc3cc2cc(c3O[C@@H]2O[C@H](CO)[C@@H](O)[C@H](O)[C@H]2O[C@H]2C[C@](C)(NCc3c4ccccc4cc4ccccc34)[C@H](O)[C@H](C)O2)Oc2ccc(cc2Cl)[C@H]1O | 2 | 2 | 2 | 0.25 (≈ 0.154 µM) | 2 (≈ 1.23 µM) | 2 | 2 | 2 | 2 | 0.25 (≈ 0.154 µM) | 0.5 (≈ 0.308 µM) | 0.25 (≈ 0.154 µM) | 2 | – | – |
| CCCCCCCN[C@@]1(C)C[C@H](O[C@H]2[C@H](Oc3c4cc5cc3Oc3ccc(cc3Cl)[C@@H](O)[C@@H](NC(=O)[C@H](N)CC(C)C)C(=O)N[C@@H](CC(N)=O)C(=O)N[C@H]5C(=O)N[C@H]3C(=O)N[C@H](C(=O)N[C@H](C(=O)O)c5cc(O)cc(O)c5-c5cc3ccc5O)[C@H](O)c3ccc(c(Cl)c3)O4)O[C@H](CO)[C@@H](O)[C@@H]2O)O[C@@H](C)[C@H]1O | 2 | 2 | 2 | 0.5 (≈ 0.326 µM) | 8 (≈ 5.22 µM) | 2 | 2 | 2 | 2 | 0.25 (≈ 0.163 µM) | 0.25 (≈ 0.163 µM) | 0.5 (≈ 0.326 µM) | 2 | – | – |
| CCCCCCCCCCCN[C@@]1(C)C[C@H](O[C@H]2[C@H](Oc3c4cc5cc3Oc3ccc(cc3Cl)[C@@H](O)[C@@H](NC(=O)[C@H](N)CC(C)C)C(=O)N[C@@H](CC(N)=O)C(=O)N[C@H]5C(=O)N[C@H]3C(=O)N[C@H](C(=O)N[C@H](C(=O)O)c5cc(O)cc(O)c5-c5cc3ccc5O)[C@H](O)c3ccc(c(Cl)c3)O4)O[C@H](CO)[C@@H](O)[C@@H]2O)O[C@@H](C)[C@H]1O | – | – | – | 0.5 (≈ 0.315 µM) | 0.5 (≈ 0.315 µM) | – | – | – | – | 0.5 (≈ 0.315 µM) | 0.5 (≈ 0.315 µM) | 0.5 (≈ 0.315 µM) | – | 64 | 64 |
| CC(C)C[C@@H](N)C(=O)N[C@H]1C(=O)N[C@@H](CC(N)=O)C(=O)N[C@H]2C(=O)N[C@H]3C(=O)N[C@H](C(=O)N[C@H](C(=O)O)c4cc(O)cc(O)c4-c4cc3ccc4O)[C@H](O)c3ccc(c(Cl)c3)Oc3cc2cc(c3O[C@@H]2O[C@H](CO)[C@@H](O)[C@H](O)[C@H]2O[C@H]2C[C@](C)(NCCC(C)CC(C)(C)C)[C@H](O)[C@H](C)O2)Oc2ccc(cc2Cl)[C@H]1O (some centres undefined) | 2 | 2 | 2 | 0.5 (≈ 0.32 µM) | 8 (≈ 5.12 µM) | 2 | 2 | 2 | 2 | 0.25 (≈ 0.16 µM) | 0.25 (≈ 0.16 µM) | 0.5 (≈ 0.32 µM) | 2 | – | – |
